Data from PubChem BioAssay.
The source made the active and inactive calls.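 Rule for the calls, unless noted: active = viability at or under a set limit in both replicates, limit being median viability minus 3 SD (cut at about 48% in these data, passing the limit was not always enough); inconclusive = at or under the limit in just one replicate; inactive = at or above the limit in both replicates.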

Key:
[1] = biological target: Pantothenate synthetase (Mycobacterium tuberculosis (strain ATCC 25618 / H37Rv)) (UniProt P9WIL5); test: Recombinant Mtb pantothenate synthetase (PanC) inhibitors, coupled enzyme, confirmatory (AID 375; call rule not given here;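 note: 0% = full reaction with vehicle and 100% = no enzyme background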); conditions: coupled enzyme assay; at 10 µM, stronger effect = higher value
[2] = reducers of endogenous Her2 protein level, primary screen, SKBR3 breast tumor cells, AlphaScreen, ATP viability (AID 461;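 active = Her2 level under about 52% in both replicate screens, with viability over 70% of control, limit read from the data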;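 for Her2 level: lower value means less Her2 protein in the cells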;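 for viability: percent of carrier control wells set as 100% viability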); conditions: 18-24 h, measured here: SKBR3 viability, ATP luminescence, at 10 µM
[3] = biological target: Receptor tyrosine-protein kinase erbB-2 (Homo sapiens) (UniProt P04626); test: as above; conditions: 18-24 h, at 10 µM, stronger effect = lower value
[4] = SK-BR-3 cell growth inhibitors, pilot screen, 24 h, human (AID 572;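 active = viability at or below 10% of carrier control in both of two separate runs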;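 note: compound exposure lasted between 18 and 24 h rather than exactly 24 h; 100% = carrier-treated control wells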); conditions: SK-BR-3 viability, CellTiter-Glo luminescence, at 10 µM, stronger effect = lower value
[5] = HUVEC growth inhibition – cell-based, human, primary screen (AID 575;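 active = viability at or below 30% in both replicate assays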;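 note: 100% = median of untreated cell wells with 0.1% DMSO on each plate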); conditions: HUVEC proliferation, CellTiter-Glo luminescence, 72 h; at 10 µM; stronger effect = lower value
Summary of the method: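 Test system: HUVEC primary cells. Quantity: 1250 endothelial cells in each well. Dosing: single-point 10 µM, DMSO 0.1% final. Incubation: 72 h treatment at 37 °C. Measured by: CTG luminescence. Control set: DMSO cell controls and MePR drug controls. Plate: collagen-coated 384-well format.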

[6] = growth inhibitors of H69AR lung tumor, primary screen, human, duplicate replicates (AID 580); conditions: H69AR lung tumor cells viability, ATP luminescence, 72 h; at 10 µM; stronger effect = lower value;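 note: 100% = mean luminescence of untreated wells and 0% = no signal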
[7] = reversal of MRP1-mediated doxorubicin resistance, pilot screen, H69AR cells, doxorubicin co-treatment (AID 601;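 active = viability loss from added drug above about 55%, and viability with drug at most 40%, in both replicates, limit read from the data, passing the limit was not always enough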); conditions: CellTiter-Glo, 72 h, at 10 µM; for differential viability (reversal): stronger effect = higher value
[8] = 384-well plate pilot, post-Golgi transport modulator project, inhibition of yeast transport mutant growth (AID 636; in the data active = inhibition above about 31%); conditions: absorbance 615 nm, about 18 h, stronger effect = higher value
[9] = growth suppression of yeast trafficking mutant, preliminary HTS, modulators of trafficking downstream of Golgi apparatus project, 1536-format plate, OD 615 nm (AID 637; in the data active = inhibition above about 30%); conditions: yeast transport mutant growth, absorbance 615 nm, 18 h; stronger effect = higher value
[10] = H69AR cells + 2 uM doxorubicin, measured here: viability with 2 uM doxorubicin, stronger effect = lower value
[11] = H69AR cells, compound alone cytotoxicity

Sequence of Receptor tyrosine-protein kinase erbB-2 (Homo sapiens) (P04626 whole entry, looked up): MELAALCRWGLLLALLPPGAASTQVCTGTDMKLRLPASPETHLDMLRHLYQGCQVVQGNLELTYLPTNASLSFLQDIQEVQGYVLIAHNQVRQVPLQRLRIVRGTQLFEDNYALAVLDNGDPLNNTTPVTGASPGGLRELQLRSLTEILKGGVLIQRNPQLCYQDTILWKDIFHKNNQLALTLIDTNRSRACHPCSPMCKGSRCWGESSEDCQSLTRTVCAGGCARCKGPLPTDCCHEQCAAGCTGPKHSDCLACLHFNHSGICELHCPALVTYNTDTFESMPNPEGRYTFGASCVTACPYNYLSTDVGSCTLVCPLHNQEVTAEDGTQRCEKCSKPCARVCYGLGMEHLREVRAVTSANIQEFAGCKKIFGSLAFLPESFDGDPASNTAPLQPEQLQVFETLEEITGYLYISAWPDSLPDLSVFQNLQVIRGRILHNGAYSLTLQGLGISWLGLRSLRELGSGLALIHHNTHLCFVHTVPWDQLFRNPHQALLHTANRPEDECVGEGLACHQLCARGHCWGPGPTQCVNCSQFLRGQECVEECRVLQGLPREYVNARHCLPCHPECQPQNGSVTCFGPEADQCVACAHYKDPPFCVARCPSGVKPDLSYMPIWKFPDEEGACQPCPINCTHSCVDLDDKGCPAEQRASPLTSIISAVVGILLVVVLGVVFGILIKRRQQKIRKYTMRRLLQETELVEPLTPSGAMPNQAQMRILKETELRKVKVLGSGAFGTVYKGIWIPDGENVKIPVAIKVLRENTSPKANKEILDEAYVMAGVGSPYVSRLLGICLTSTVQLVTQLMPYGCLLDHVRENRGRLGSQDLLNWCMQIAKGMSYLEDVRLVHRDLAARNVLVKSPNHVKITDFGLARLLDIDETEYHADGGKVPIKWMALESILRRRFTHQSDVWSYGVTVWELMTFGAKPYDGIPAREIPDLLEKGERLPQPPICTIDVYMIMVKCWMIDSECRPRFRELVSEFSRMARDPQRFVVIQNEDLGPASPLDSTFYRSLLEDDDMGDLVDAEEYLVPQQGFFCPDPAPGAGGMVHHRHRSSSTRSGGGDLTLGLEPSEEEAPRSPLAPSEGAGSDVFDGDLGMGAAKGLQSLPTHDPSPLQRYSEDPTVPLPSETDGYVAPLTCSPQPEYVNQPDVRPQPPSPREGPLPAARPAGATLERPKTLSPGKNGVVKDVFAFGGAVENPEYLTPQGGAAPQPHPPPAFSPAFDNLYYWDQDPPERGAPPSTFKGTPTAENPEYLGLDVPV
Sequence of Pantothenate synthetase (Mycobacterium tuberculosis (strain ATCC 25618 / H37Rv)) (P9WIL5 whole entry, looked up): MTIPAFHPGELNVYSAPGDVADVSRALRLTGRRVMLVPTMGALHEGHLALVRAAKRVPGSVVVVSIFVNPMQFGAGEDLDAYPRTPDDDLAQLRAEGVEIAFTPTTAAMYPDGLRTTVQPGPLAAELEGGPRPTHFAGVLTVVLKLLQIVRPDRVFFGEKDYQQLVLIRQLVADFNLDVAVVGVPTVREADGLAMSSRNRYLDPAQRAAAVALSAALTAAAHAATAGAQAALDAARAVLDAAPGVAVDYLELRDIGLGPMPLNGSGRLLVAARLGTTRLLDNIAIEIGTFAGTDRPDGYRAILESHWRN

Structure (SMILES) | inhibition [1] | viability [2] | Her2 level [3] | viability [4] | viability [5] | viability [6] | differential viability (reversal) ([7]; H69AR cells + 2 uM doxorubicin) | viability [7, 10] | viability [7, 11] | inhibition [8] | inhibition [9]
Cc1ccc(C)c(NC2=NCCCS2)c1 | 0% (inactive) | 108% | 89.5% (inactive) | 108% (inactive) | 91.9% (inactive) | 104% (inactive) | 11.3% (inactive) | 92.9% | 104% | -8.08% (inactive) | -1.59% (inactive)
OCCOCC#CCN1CCOCC1 | 0% (inactive) | 102% | 114% (inactive) | 102% (inactive) | 101% (inactive) | 93.8% (inactive) | 3.84% (inactive) | 89.9% | 93.8% | -1.45% (inactive) | 1.31% (inactive)
CCN(CC)CCN=Cc1c(O)n(CCC2=CCCCC2)c(=O)[nH]c1=O | 5% (inactive) | 90.5% | 86% (inactive) | 90.5% (inactive) | 62.5% (inactive) | 74.7% (inactive) | -11.4% (inactive) | 86.1% | 74.7% | -5.84% (inactive) | -4.29% (inactive)
Cc1ccc(C)c(NC(=O)CSc2nnc([C@@H](N)Cc3c[nH]c4ccccc34)o2)c1 | 6% (inactive) | 101% | 94.5% (inactive) | 101% (inactive) | 86.9% (inactive) | 106% (inactive) | 13.5% (inactive) | 92.9% | 106% | -5.2% (inactive) | -4.13% (inactive)
c1cncc(CNC2=NCCCCC2)c1 | 1% (inactive) | 80.5% | 106% (inactive) | 80.5% (inactive) | 96.6% (inactive) | 97.4% (inactive) | 6.13% (inactive) | 91.3% | 97.4% | -0.78% (inactive) | -4.92% (inactive)
O=C1CC(N2CCC(n3c(=O)[nH]c4ccccc43)CC2)C(=O)N1c1ccc(F)cc1 (stereo not given) | 5% (inactive) | 93.5% | 67.5% (inactive) | 93.5% (inactive) | 80.7% (inactive) | 103% (inactive) | 3.01% (inactive) | 100% | 103% | -4.74% (inactive) | -6.5% (inactive)
O=C(COc1ccc2ccccc2c1)N1CCN(C2CCN(Cc3ccccc3)CC2)CC1 | 0% (inactive) | 93% | 92% (inactive) | 93% (inactive) | 62.5% (inactive) | 99.8% (inactive) | 3.83% (inactive) | 96% | 99.8% | -0.13% (inactive) | 1.8% (inactive)
COc1cc(C2NCc3ccccc3-n3cccc32)ccc1O (stereo not given) | 0% (inactive) | 104% | 102% (inactive) | 104% (inactive) | 105% (inactive) | 101% (inactive) | 9.64% (inactive) | 90.9% | 101% | -5.79% (inactive) | -1.27% (inactive)
CCOc1ccc(-n2c(O)c(C=NCCN3CCNCC3)c(=O)[nH]c2=O)cc1 | 3% (inactive) | 102% | 77.5% (inactive) | 102% (inactive) | 100% (inactive) | 89% (inactive) | -4.71% (inactive) | 93.8% | 89% | -1.58% (inactive) | -3.71% (inactive)
CSc1ccc(CNC2CN3CCC2CC3)cc1 (stereo not given) | 0% (inactive) | 89.5% | 93.5% (inactive) | 89.5% (inactive) | 91.2% (inactive) | 89.1% (inactive) | 7.31% (inactive) | 81.8% | 89.1% | -3.47% (inactive) | -3.77% (inactive)
CC(C)OCCCNC(=O)c1c(N)n(CC2CCCO2)c2nc3ccccc3nc12 (stereo not given) | 2% (inactive) | 100% | 71.5% (inactive) | 100% (inactive) | 55.2% (inactive) | 59.6% (inactive) | -19.6% (inactive) | 79.2% | 59.6% | -4.8% (inactive) | -4.13% (inactive)
CCOc1c(P(=S)(N(C)C)N(C)C)c(C)nn1-c1ccccc1 | 1% (inactive) | 83% | 120% (inactive) | 83% (inactive) | 98.6% (inactive) | 101% (inactive) | 17% (inactive) | 84.1% | 101% | -2.24% (inactive) | -11% (inactive)
CCN1CCN(C(=O)COc2cc(=O)n(CC)c3ccccc23)CC1 | 0% (inactive) | 80.5% | 104% (inactive) | 80.5% (inactive) | 89.2% (inactive) | 90.3% (inactive) | 22.7% (inactive) | 67.6% | 90.3% | 0.38% (inactive) | 0.67% (inactive)
CC(=O)N1CC(=O)Nc2ccc(Cl)cc2C1c1ccc(F)cc1 (stereo not given) | 0% (inactive) | 92.5% | 102% (inactive) | 92.5% (inactive) | 88.5% (inactive) | 97.5% (inactive) | 25.5% (inactive) | 72% | 97.5% | -3.29% (inactive) | -3.45% (inactive)
O=C(NC1(C(F)(F)F)Oc2ccc(Cl)cc2O1)N1CCC2(CC1)OCCO2 (stereo not given) | 1% (inactive) | 91.5% | 87.5% (inactive) | 91.5% (inactive) | 58.5% (inactive) | 27.9% (active) | -23.8% (inactive) | 51.7% | 27.9% | -2.47% (inactive) | -5.56% (inactive)
O=C(c1ccncc1)C12CN3CN(CN(C3)C1)C2 | 0% (inactive) | 115% | 114% (inactive) | 115% (inactive) | 97.6% (inactive) | 89.5% (inactive) | 5.16% (inactive) | 84.4% | 89.5% | -3.25% (inactive) | -2.5% (inactive)
Cc1ccc(C(=O)C2CN3CCC2CC3)cc1 (stereo not given) | 0% (inactive) | 93% | 91% (inactive) | 93% (inactive) | 94.3% (inactive) | 97.6% (inactive) | 4.27% (inactive) | 93.3% | 97.6% | -4.55% (inactive) | 4.5% (inactive)
Cc1ccc(-c2nc(CS(=O)CC(=O)N3CCC4(CC3)OCCO4)c(C)o2)cc1 (stereo not given) | 0% (inactive) | 92.5% | 99% (inactive) | 92.5% (inactive) | 96.4% (inactive) | 85.1% (inactive) | -10.6% (inactive) | 95.7% | 85.1% | -4.42% (inactive) | -0.79% (inactive)
CCOC(=O)c1cccc([P+](=O)O)c1 | 0% (inactive) | 92.5% | 114% (inactive) | 92.5% (inactive) | 96.3% (inactive) | 96.5% (inactive) | -0.595% (inactive) | 97.1% | 96.5% | 3.95% (inactive) | -9.03% (inactive)
c1ccc(C2CC3CC(c4ccco4)N2O3)cc1 (stereo not given) | 0% (inactive) | 93% | 89.5% (inactive) | 93% (inactive) | 82.8% (inactive) | 113% (inactive) | 22.5% (inactive) | 90.9% | 113% | -0.4% (inactive) | -7.74% (inactive)
O=c1[nH]c(=O)n(-c2ccc(F)cc2)c(O)c1C=Nc1ccccc1N1CCCC1 | 8% (inactive) | 97.5% | 105% (inactive) | 97.5% (inactive) | 73.9% (inactive) | 61.3% (inactive) | -6.94% (inactive) | 68.2% | 61.3% | -3.55% (inactive) | 3% (inactive)
COc1ccccc1N1CCN(Cc2cccc(OC)c2O)CC1 | 0% (inactive) | 89% | 93% (inactive) | 89% (inactive) | 118% (inactive) | 91.6% (inactive) | 5.07% (inactive) | 86.6% | 91.6% | -5% (inactive) | 5.25% (inactive)
O=c1[nH]c(=O)n(Cc2ccccc2)c(O)c1C=NCCCO | 8% (inactive) | 100% | 96.5% (inactive) | 100% (inactive) | 94.1% (inactive) | 117% (inactive) | 27.1% (inactive) | 89.9% | 117% | -6.13% (inactive) | -0.65% (inactive)
CCCCn1c(O)c(C(C)=Nc2cccc(C(=O)O)c2)c(=O)[nH]c1=O | 0% (inactive) | 108% | 106% (inactive) | 108% (inactive) | 89.4% (inactive) | 105% (inactive) | 4.39% (inactive) | 100% | 105% | -2.11% (inactive) | 9.02% (inactive)
Cc1ccc(O)c(CN2CCN(c3ccccc3)CC2)c1 | 13% (inactive) | 94% | 88.5% (inactive) | 94% (inactive) | 101% (inactive) | 85.5% (inactive) | 11.5% (inactive) | 74% | 85.5% | -8.38% (inactive) | 1.33% (inactive)
C=CCn1c(O)c(C(C)=NCCCO)c(=O)[nH]c1=O | 0% (inactive) | 93% | 114% (inactive) | 93% (inactive) | 107% (inactive) | 94.3% (inactive) | 2.26% (inactive) | 92.1% | 94.3% | -4.94% (inactive) | -8.5% (inactive)
CCN1c2nc3c(C)cccn3c(=O)c2CC2(C(=O)N(C)C(=O)N(C)C2=O)C1C (stereo not given) | 0% (inactive) | 101% | 94.5% (inactive) | 101% (inactive) | 88.9% (inactive) | 91.4% (inactive) | 4.38% (inactive) | 87% | 91.4% | -4.59% (inactive) | -2.13% (inactive)
CC12CCCCC1=[N+]([O-])CN2O (stereo not given) | 5% (inactive) | 102% | 112% (inactive) | 102% (inactive) | 109% (inactive) | 105% (inactive) | 15.9% (inactive) | 89.4% | 105% | -1.33% (inactive) | 8.71% (inactive)
Cc1cc(N2C(=O)C3CCCN3C2c2cccc(Cl)c2)no1 (stereo not given) | 4% (inactive) | 95% | 96.5% (inactive) | 95% (inactive) | 89.3% (inactive) | 109% (inactive) | 21% (inactive) | 88% | 109% | -0.13% (inactive) | -0.97% (inactive)
Nc1ccnn1C1CCNCC1 | 2% (inactive) | 88.5% | 105% (inactive) | 88.5% (inactive) | 97% (inactive) | 107% (inactive) | 5.6% (inactive) | 102% | 107% | -4.25% (inactive) | -2.06% (inactive)
